In ChEMBL document CHEMBL5143611, “Antillatoxin-Stimulated Neurite Outgrowth Involves the Brain-Derived Neurotrophic Factor (BDNF) - Tropomyosin Related Kinase B (TrkB) Signaling Pathway” (J Nat Prod, 2022):
Calls of active or inactive are those of the source. The calls are words filed in the database; no cut-off is given here.

Assays:
[1] = Induction of aspartate release in Swiss Webster mouse immature cerebrocortical neuron assessed as increase in aspartate concentration at 100 nM incubated for 2 hrs by HPLC based fluorescence method; type: functional, Cerebral cortex neuron
Summary of the method: (§1)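 Cortical neurons at 5 DIV in 96-well plates. Medium saved and cells washed in Locke's buffer, pH 7.4. Exposure in that buffer for 2 h at 22 °C, then three washes and return to the saved medium for 22 h at 37 °C. Medium then collected, derivatized with o-phthaldialdehyde and analysed by HPLC with fluorescence detection.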

[2] = Induction of aspartate release in Swiss Webster mouse immature cerebrocortical neuron assessed as increase in aspartate concentration at 30 nM incubated for 2 hrs by HPLC based fluorescence method; type: functional, Cerebral cortex neuron; summary of the method: as §1
[3] = Induction of glutamate release in Swiss Webster mouse immature cerebrocortical neuron assessed as increase in glutamate release at 30 nM incubated for 2 hrs by HPLC based fluorescence method; type: functional, Cerebral cortex neuron; summary of the method: as §1
[4] = (§2) Induction of BDNF release in Swiss Webster mouse immature cerebrocortical neuron assessed as increase in BDNF release incubated for 4 days by sandwich ELISA method; type: functional, cell-based; conditions: Cerebral cortex neuron, 96 h
Summary of the method: (§3)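 In situ sandwich ELISA. Plates coated overnight at 4 °C with anti-BDNF capture antibody, then blocked. Immature cortical neurons plated directly in the wells with BDNF standards and treated from 3 h after plating; 50 mM KCl served as comparator. After 4 days cells were washed off with TBST, and bound BDNF was detected with a polyclonal antibody for 2 h at RT.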

Cerebral cortex neuron [5] = assay: as §2; type: functional, cell-based; conditions: time 4.0 day, DDE = dose-dependent effect; summary of the method: as §3
Cerebral cortex neuron [6] = assay: Induction of BDNF release in Swiss Webster mouse immature cerebrocortical neuron assessed as increase in BDNF release at 100 to 3000 nM incubated for 4 days by sandwich ELISA method; type: functional, cell-based; conditions: dose 100-3000 nM, time 4.0 day; summary of the method: as §3
Cerebral cortex neuron [7] = assay: Induction of BDNF release in Swiss Webster mouse immature cerebrocortical neuron assessed as increase in BDNF synthesis at 30 nM incubated for 30 mins by western blot analysis; type: functional, cell-based
Summary of the method: (§4)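 DIV-1 cortical neurons in six-well plates exposed to 30 nM for 30 min at 37 °C. Where antagonists were used, 15 min preincubation. Exposure stopped on ice, cells washed in cold PBS and lysed 30 min at 4 °C. Protein measured by Bradford. Equal protein run on 10% SDS-PAGE, blotted to PVDF, probed with specific antibodies, ECL detection.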

Cerebral cortex neuron [8] = assay: Induction of glutamate release in Swiss Webster mouse immature cerebrocortical neuron assessed as increase in glutamate release at 30 to 100 nM incubated for 2 hrs by HPLC based fluorescence method; type: functional, cell-based; conditions: dose 30-100 nM; summary of the method: as §1
[9] = Induction of glutamate release in Swiss Webster mouse immature cerebrocortical neuron assessed as increase in glutamate release at 100 nM incubated for 2 hrs by HPLC based fluorescence method; type: functional, Cerebral cortex neuron; summary of the method: as §1
[10] = target: BDNF/NT-3 growth factors receptor (Homo sapiens) (UniProt Q16620); assay: Activation of full length isoform of TrkB receptor (unknown origin) expressed in mouse cerebrocortical neuron assessed as increase in neurite length at 30 nM incubated for 24 hrs by DiI dye based microscopic analysis; type: cell-based; conditions: filed as activator
Sequence of BDNF/NT-3 growth factors receptor (Homo sapiens) (Q16620 32-822 limits assumed): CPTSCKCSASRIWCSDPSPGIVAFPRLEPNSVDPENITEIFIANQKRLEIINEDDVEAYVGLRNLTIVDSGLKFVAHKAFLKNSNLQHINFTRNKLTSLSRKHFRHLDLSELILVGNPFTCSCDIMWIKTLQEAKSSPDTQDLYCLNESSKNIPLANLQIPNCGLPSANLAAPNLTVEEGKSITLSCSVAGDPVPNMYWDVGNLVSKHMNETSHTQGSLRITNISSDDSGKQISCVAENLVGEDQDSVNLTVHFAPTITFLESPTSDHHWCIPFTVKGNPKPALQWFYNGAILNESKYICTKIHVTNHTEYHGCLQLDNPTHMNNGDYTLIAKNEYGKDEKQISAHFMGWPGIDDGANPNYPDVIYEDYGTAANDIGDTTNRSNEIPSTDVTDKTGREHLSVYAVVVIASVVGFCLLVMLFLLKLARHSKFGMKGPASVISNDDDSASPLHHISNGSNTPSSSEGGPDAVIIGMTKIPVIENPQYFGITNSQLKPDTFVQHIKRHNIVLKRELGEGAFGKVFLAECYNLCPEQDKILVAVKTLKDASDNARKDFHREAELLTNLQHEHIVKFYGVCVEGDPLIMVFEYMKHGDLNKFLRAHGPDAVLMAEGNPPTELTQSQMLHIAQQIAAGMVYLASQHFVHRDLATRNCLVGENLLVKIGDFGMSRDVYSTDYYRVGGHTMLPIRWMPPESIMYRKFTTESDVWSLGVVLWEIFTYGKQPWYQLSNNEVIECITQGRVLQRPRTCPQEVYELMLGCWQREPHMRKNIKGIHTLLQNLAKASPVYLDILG
Summary of the method: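 E16 mouse cortical neurons plated at 0.5 × 10^6/well and lipofected 2 h after plating with 0.5 µg gene-of-interest plasmid or empty vector plus 0.25 µg GFP plasmid. 30 nM or vehicle added 3 h after transfection. Neurons imaged at DIV-2.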

[11] = target: BDNF/NT-3 growth factors receptor (Mus musculus) (UniProt P15209); assay: Activation of TrkB receptor in Swiss Webster mouse immature cerebrocortical neuron assessed as phosphorylation of TrkB at Tyr516 residue at 30 nM incubated for 30 mins by western blot analysis; type: cell-based; conditions: filed as activator; summary of the method: as §4
Sequence of BDNF/NT-3 growth factors receptor (Mus musculus) (P15209 whole entry): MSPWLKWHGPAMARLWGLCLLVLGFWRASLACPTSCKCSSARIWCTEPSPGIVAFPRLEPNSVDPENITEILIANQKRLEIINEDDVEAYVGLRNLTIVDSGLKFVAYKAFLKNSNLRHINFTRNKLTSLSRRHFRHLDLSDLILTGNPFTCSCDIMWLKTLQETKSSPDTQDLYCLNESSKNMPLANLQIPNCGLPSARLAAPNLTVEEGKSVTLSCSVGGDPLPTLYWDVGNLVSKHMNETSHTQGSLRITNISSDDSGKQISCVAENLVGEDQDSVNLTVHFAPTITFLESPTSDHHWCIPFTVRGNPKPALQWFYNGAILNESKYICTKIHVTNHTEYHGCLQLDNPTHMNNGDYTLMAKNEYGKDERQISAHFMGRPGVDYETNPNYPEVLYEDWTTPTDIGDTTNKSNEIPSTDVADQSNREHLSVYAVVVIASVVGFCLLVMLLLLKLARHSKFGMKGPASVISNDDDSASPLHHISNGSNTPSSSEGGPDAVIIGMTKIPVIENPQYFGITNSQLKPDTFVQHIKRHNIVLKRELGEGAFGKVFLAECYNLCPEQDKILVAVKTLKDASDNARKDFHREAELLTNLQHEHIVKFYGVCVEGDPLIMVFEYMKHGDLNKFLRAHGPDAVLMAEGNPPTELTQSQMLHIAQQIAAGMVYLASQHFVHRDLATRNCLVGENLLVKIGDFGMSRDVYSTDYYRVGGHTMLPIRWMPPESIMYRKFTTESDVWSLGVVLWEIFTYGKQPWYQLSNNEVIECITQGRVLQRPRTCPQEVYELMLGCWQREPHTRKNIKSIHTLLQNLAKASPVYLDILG

[12] = target: RAC-alpha serine/threonine-protein kinase (Mus musculus) (UniProt P31750); assay: Activation of Akt signalling pathway in Swiss Webster mouse immature cerebrocortical neuron assessed as increase in AKT phosphorylation of Ser473 by measuring fold change at […] incubated for 24 hrs by western blot analysis; type: cell-based; conditions: filed as activator, dose lower 10.0 µM
Sequence of RAC-alpha serine/threonine-protein kinase (Mus musculus) (P31750 whole entry): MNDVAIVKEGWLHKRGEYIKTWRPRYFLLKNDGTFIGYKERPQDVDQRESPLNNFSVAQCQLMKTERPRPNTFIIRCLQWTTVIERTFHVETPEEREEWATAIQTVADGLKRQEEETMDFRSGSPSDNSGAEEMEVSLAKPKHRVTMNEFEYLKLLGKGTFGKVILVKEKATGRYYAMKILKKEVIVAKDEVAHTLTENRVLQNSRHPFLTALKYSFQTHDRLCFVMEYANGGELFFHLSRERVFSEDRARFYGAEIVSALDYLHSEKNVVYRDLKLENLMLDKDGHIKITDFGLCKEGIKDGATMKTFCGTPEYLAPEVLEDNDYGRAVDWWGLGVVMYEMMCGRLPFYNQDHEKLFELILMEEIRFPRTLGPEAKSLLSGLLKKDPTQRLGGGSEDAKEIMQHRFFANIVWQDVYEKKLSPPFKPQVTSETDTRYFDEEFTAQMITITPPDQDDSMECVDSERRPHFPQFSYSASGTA

[13] = target: Serine/threonine-protein kinase mTOR (Mus musculus) (UniProt Q9JLN9); assay: Activation of mTOR signalling pathway in Swiss Webster mouse immature cerebrocortical neuron assessed as increase in mTOR phosphorylation at Ser2448 at […] incubated for 3 hrs by western blot analysis; type: cell-based; conditions: filed as activator

C=C1CC(=O)N[C@@H](C)C(=O)N(C)[C@@H](C(C)C)C(=O)NCC(=O)O[C@@H](/C(C)=C/C(C)=C/C(C)(C)C)[C@@H]1C [ANTILLATOXIN]
Activity [1]: 1.73 µM
Activity [2]: 1.81 µM
Activity [3]: 2.32 µM
EC50 [4]: 0.45 µM
Activity (Cerebral cortex neuron [5]): Dde
Activity (Cerebral cortex neuron [6]): Active
Activity (Cerebral cortex neuron [7]): Active
Activity (Cerebral cortex neuron [8]): Active
Activity [9]: 2.07 µM
Activity [10]: Active
Activity [11]: Active
fold change (FC) [12]: 3
fold change (FC) [13]: 2
